ChEMBL document CHEMBL1158424, “Design, synthesis and biological investigation of certain pyrazole-3-carboxylic acid derivatives as novel carriers for nitric oxide” (Bioorg Med Chem, 2009)
Values after ≈ are worked out from the molar mass of the structure shown. Active and inactive are the calls of the source. No cut-off for these calls is given here.

Key:
Rattus norvegicus [1] = assay: Gastrointestinal toxicity in albino rat assessed as incidence of gastric ulceration at 100 mg/kg, po by histopathological study; format: organism-based, Stomach; set-up: dose 100 mg/kg, route oral; conditions: in vivo
Procedure, shortened: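 Gastric sections dewaxed, rehydrated, stained with haematoxylin 5–7 min, differentiated in 1% HCl in 70% alcohol, stained with 1% eosin 10 min, dehydrated, cleared in xylene, mounted and examined by light microscopy.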

Rattus norvegicus [2] = assay: Antiinflammatory activity in albino rat assessed as inhibition of carrageenan-induced paw edema at 100 mg/kg, po administered 30 mins prior to carrageenan challenge measured after 5 hrs; format: functional
Procedure, shortened: (§1)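 Male albino rats, 140–150 g, groups of 5, acclimatized 3 days, water only on the last day. Oral dosing in carboxymethylcellulose vehicle 30 min before subplantar 1% carrageenan (0.1 mL) into one hind paw; contralateral paw given saline. Paw thickness by digital plethysmometer at 0–5 h. Percent inhibition from difference between paws, treated versus vehicle control; indomethacin reference; mean ± SEM.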

Rattus norvegicus [3] = assay: Antiinflammatory activity in albino rat assessed as inhibition of carrageenan-induced paw edema at 100 mg/kg, po administered 30 mins prior to carrageenan challenge measured after 3 hrs; format: functional; procedure, shortened: as §1
Rattus norvegicus [4] = assay: Gastrointestinal toxicity in albino rat assessed as ulcer index at 100 mg/kg, po; format: organism-based; set-up: dose 100 mg/kg, route oral; conditions: in vivo
Procedure, shortened: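 Rats from the paw edema study killed by ether overdose; stomachs removed, opened and examined for visible lesions. Each lesion scored 0–5 by length (0 none, 1 petechiae, 2 <1 mm, 3 1–2 mm, 4 2–4 mm, 5 >4 mm erosions). Scores summed per rat; group ulcer index is the mean lesion score.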

Rattus norvegicus [5] = assay: Antiinflammatory activity in albino rat assessed as inhibition of carrageenan-induced paw edema at 100 mg/kg, po administered 30 mins prior to carrageenan challenge measured after 2 hrs; format: functional; procedure, shortened: as §1
Bacillus subtilis = assay: Antibacterial activity against Bacillus subtilis after 24 hrs by agar cup diffusion method; format: functional
Procedure, shortened: (§2)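 Nutrient agar seeded with culture, poured 3–4 mm; six 10 mm cups per plate, one as DMF solvent control. Compounds dissolved in DMF (stock 1 mg/mL), two-fold serial dilutions 32–512 µg/mL, 0.1 mL per cup. Incubation 24 h at 37 °C; inhibition zone diameter read in mm. MIC taken as intercept of log concentration versus zone diameter plot; ciprofloxacin reference.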

Rattus norvegicus [6] = assay: Antiinflammatory activity in albino rat assessed as inhibition of carrageenan-induced paw edema at 100 mg/kg, po administered 30 mins prior to carrageenan challenge measured after 4 hrs; format: functional; procedure, shortened: as §1
Staphylococcus aureus = assay: Antibacterial activity against Staphylococcus aureus NCTC 6571 after 24 hrs by agar cup diffusion method; format: functional; procedure, shortened: as §2
Rattus norvegicus [7] = assay: Antiinflammatory activity in albino rat assessed as inhibition of carrageenan-induced paw edema at 100 mg/kg, po administered 30 mins prior to carrageenan challenge measured after 1 hr; format: functional; procedure, shortened: as §1
Escherichia coli = assay: Antibacterial activity against Escherichia coli C-600 after 24 hrs by agar cup diffusion method; format: functional; procedure, shortened: as §2
Pseudomonas aeruginosa = assay: Antibacterial activity against Pseudomonas aeruginosa after 24 hrs by agar cup diffusion method; format: functional; procedure, shortened: as §2
[8] = Nitric oxide release in phosphate buffer at pH 7.4 after 1 hr by Griess diazotization reaction method in presence of L-cysteine; set-up: concentration or dose not given beside the values
Procedure, shortened: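 Incubation in pH 7.4 phosphate buffer with L-cysteine for 1 h at 37 °C. Then 1 mL of mixture treated with Griess reagent (sulfanilamide, N-naphthylethylenediamine, phosphoric acid); absorbance read at 540 nm after 25 min. Nitrite quantified against sodium nitrite standard curve; % release = found/theoretical NO × 100.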

Rattus norvegicus [9] = assay: Gastroprotective activity in albino rat assessed as preventive index at 100 mg/kg, po; format: functional
Procedure, shortened: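 Preventive index = (UI of ulcered group − UI of treated group)/UI of ulcered group × 100. UI from lesion scoring (0–5 by erosion length) of stomachs of rats from the paw edema study.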

Compound	MIC (Bacillus subtilis)	MIC (Staphylococcus aureus)	MIC (Escherichia coli)	MIC (Pseudomonas aeruginosa) [mg/L]	MIC (Staphylococcus aureus; NCTC 6571, 24 h) [mg/L]	MIC (Escherichia coli; C-600, 24 h) [mg/L]	Activity (Rattus norvegicus [1])	inhibition in vivo at 100 mg/kg (Rattus norvegicus [2]) [%]	inhibition in vivo at 100 mg/kg (Rattus norvegicus [3]) [%]	UI (Rattus norvegicus [4])	inhibition in vivo at 100 mg/kg (Rattus norvegicus [5]) [%]	inhibition in vivo at 100 mg/kg (Rattus norvegicus [6]) [%]	inhibition in vivo at 100 mg/kg (Rattus norvegicus [7]) [%]	Activity [8] [%]	PI (Rattus norvegicus [9]) [%]
O=C(Nc1ccc(Cl)cc1)c1nn(-c2ccccc2)c(-c2ccccc2)c1C(=O)c1ccccc1	inactive	inactive	inactive	25.1 (≈ 52.5 µM)			Toxic	55.9	35	20.3	40	36.5	45.5		
O=C(Nc1ccc(Cl)cc1)c1nn(-c2ccccc2)c(-c2ccccc2)c1/C(=N/O)c1ccccc1	5.82 mg/L (≈ 11.8 µM)			10.3 (≈ 20.9 µM)	90.4 (≈ 183 µM)	14.1 (≈ 28.6 µM)	Non-toxic	60.9	47.6	7.5	23.3	55.9	23.6	7.8	
O=C(c1ccccc1)c1c(C(=O)N2CCN(C(=O)CO[N+](=O)[O-])CC2)nn(-c2ccccc2)c1-c1ccccc1	2.45 mg/L (≈ 4.54 µM)	inactive		93.3 (≈ 173 µM)		64 (≈ 119 µM)	Non-toxic	68.1	43	5.5	30	45.6	45.5	13.8	76.08
O=C(OCCO[N+](=O)[O-])c1nn(-c2ccccc2)c(-c2ccccc2)c1C(=O)c1ccccc1	21.7 mg/L (≈ 47.4 µM)	inactive		11.3 (≈ 24.7 µM)		15.3 (≈ 33.4 µM)		71	47.6	7.5	35	58.8	29.1	7.1	
O=C(c1ccccc1)c1c(C(=O)N2CCNCC2)nn(-c2ccccc2)c1-c1ccccc1	2.18 mg/L (≈ 4.99 µM)	inactive		84.5 (≈ 194 µM)		1.92 (≈ 4.4 µM)	Toxic	66.7	28.6	23	41.7	51.5	35		
C/C(=N\O)c1ccc(NC(=O)c2nn(-c3ccccc3)c(-c3ccccc3)c2C(=O)c2ccccc2)cc1	90.4 mg/L (≈ 181 µM)	inactive		27.2 (≈ 54.4 µM)		1.62 (≈ 3.24 µM)		62.3	33.3	4	33.3	51.5	16.4	11.6	
O=C(Nc1ccc(S(=O)(=O)Nc2ncccn2)cc1)c1nn(-c2ccccc2)c(-c2ccccc2)c1C(=O)c1ccccc1	47 mg/L (≈ 78.3 µM)	inactive	inactive	44.3 (≈ 73.8 µM)				41.2	25	9.3	18.2	27	18.2		
COc1ccc(NC(=O)c2nn(-c3ccccc3)c(-c3ccccc3)c2/C(=N/O)c2ccccc2)cc1	43.9 mg/L (≈ 89.8 µM)	inactive		9.7 (≈ 19.9 µM)		2.88 (≈ 5.9 µM)		56.5	36.5	8.5	25	51.5	30.9	8	74

More lines, main results first:

MIC (Bacillus subtilis)	MIC (Staphylococcus aureus)	MIC (Escherichia coli)	MIC (Pseudomonas aeruginosa) [mg/L]	MIC (Staphylococcus aureus; NCTC 6571, 24 h) [mg/L]	MIC (Escherichia coli; C-600, 24 h) [mg/L]	Compound	Activity (Rattus norvegicus [1])	inhibition in vivo at 100 mg/kg (Rattus norvegicus [2]) [%]	inhibition in vivo at 100 mg/kg (Rattus norvegicus [3]) [%]	UI (Rattus norvegicus [4])	inhibition in vivo at 100 mg/kg (Rattus norvegicus [5]) [%]	inhibition in vivo at 100 mg/kg (Rattus norvegicus [6]) [%]	inhibition in vivo at 100 mg/kg (Rattus norvegicus [7]) [%]	Activity [8] [%]	PI (Rattus norvegicus [9]) [%]
54.7 mg/L (≈ 88.8 µM)	inactive		23.3 (≈ 37.9 µM)		30.9 (≈ 50.1 µM)	O=C(Nc1ccc(S(=O)(=O)Nc2ncccn2)cc1)c1nn(-c2ccccc2)c(-c2ccccc2)c1/C(=N/O)c1ccccc1		56.5	31.7	7.6	26.7	51.5	16.4	7.4	
2.87 mg/L (≈ 6.07 µM)	inactive		7.99 (≈ 16.9 µM)		28.6 (≈ 60.6 µM)	Cc1ccc(NC(=O)c2nn(-c3ccccc3)c(-c3ccccc3)c2/C(=N/O)c2ccccc2)cc1		82.6	36.5	3	20	45.6	12.7	10.1	
1.75 mg/L (≈ 3.6 µM)	inactive		32.4 (≈ 66.7 µM)		39.9 (≈ 82.2 µM)	CC(=O)c1ccc(NC(=O)c2nn(-c3ccccc3)c(-c3ccccc3)c2C(=O)c2ccccc2)cc1		61.8	45	11	45.5	47.6	29.1		
29.5 mg/L (≈ 58.7 µM)			13.6 (≈ 27.1 µM)	50.5 (≈ 100 µM)	2.8 (≈ 5.57 µM)	O=C(O)c1ccc(NC(=O)c2nn(-c3ccccc3)c(-c3ccccc3)c2/C(=N/O)c2ccccc2)cc1		81.2	47.6	8.5	45	61.8	45.5	9.3	
